Reference: ChEMBL document CHEMBL2331200, “Synthesis and bioevaluation of [(18)F]4-fluoro-m-hydroxyphenethylguanidine ([(18)F]4F-MHPG): a novel radiotracer for quantitative PET studies of cardiac sympathetic innervation” (Bioorg Med Chem Lett, 2013)

Legend:
[1] = Biodistribution in iv dosed rhesus monkey liver; type: ADME, organism-based, Macaca mulatta; settings: in vivo
How it was run: (§1)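 Dynamic PET imaging of a single nonhuman primate after injection of the 18F tracer. Regional heart, liver and lung activity was read from the images. Heart-to-blood activity ratios were taken at 80–90 min post-injection.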

[2] = tested on: Heart; assay: Drug uptake in rat heart assessed as neuronal uptake rate per gram of wet weight after 10 mins constant infusion measured up to 140 mins; type: ADME, tissue-based; settings: ex_vivo
How it was run: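 Isolated working rat heart with uptake-2 blocked by 54 μM corticosterone in the perfusion buffer. Radiotracer was infused for 10 min at constant perfusate concentration to give the neuronal uptake rate Kup (ml/min/g wet).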

[3] = Biodistribution in iv dosed rhesus monkey lungs; type: ADME, organism-based, Macaca mulatta, Lung; settings: in vivo; how it was run: as §1
[4] = Biodistribution in iv dosed rhesus monkey left ventricle; type: ADME, organism-based, Macaca mulatta, Heart left ventricle; settings: in vivo; how it was run: as §1
[5] = Biodistribution in iv dosed rhesus monkey heart; type: ADME, organism-based, Macaca mulatta; settings: in vivo; how it was run: as §1

Compound	Drug uptake [1]	Drug uptake [2] [mL/min/g]	Drug uptake [3]	Drug uptake [4]	Drug uptake [5]
N=C(N)NCc1cccc([123I])c1 [IOBENGUANE I 123]	Active				
N=C(N)NCc1ccc([18F])cc1		1.2			
N=C(N)NCCc1ccc([18F])c(O)c1	Active		Not Active	Active	Active
C[C@H](N[11CH3])[C@H](O)c1cccc(O)c1	Active				
